# PMC4233149 (Clinical cancer research : an official journal of the …, 2014)
# Marks after values point to notes of the source that are not given here.
# Test: Phase I safety and tolerability, weekly
# Format: in vivo, human
# Summary of the method: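 Oral weekly dose escalation followed a 3+3 design (planned 90, 135, 200, 300mg, intermediate doses allowed), then a modified toxicity-probability-interval confirmation stage. A DLT was any drug-related CTCAE v3.0 ≥G4 hematological, ≥G3 febrile neutropenia or ≥G3 non-hematological toxicity. Safety visits, glucose, C-peptide and HbA1c monitoring followed a fixed schedule; AEs were graded by CTCAE v3.0.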
smiles,measurement,setting,value
NC1(c2ccc(-c3nc4ccn5c(=O)[nH]nc5c4cc3-c3ccccc3)cc2)CCC1 [MK-2206],"Anorexia, number of AEs","90mg QW, G1, all cycles",0 (0)
same,"Dermatitis acneiform, number of AEs","90mg QW, G1, all cycles",0 (0)
same,"Diarrhea, number of AEs","90mg QW, G1, all cycles",1 (1)
same,"Dry skin, number of AEs","90mg QW, G1, all cycles",0 (0)
same,"Fatigue, number of AEs","90mg QW, G1, all cycles",1 (1)
same,"Nausea, number of AEs","90mg QW, G1, all cycles",0 (0)
same,"Pruritus, number of AEs","90mg QW, G1, all cycles",0 (0)
same,"Rash (all rash terms collated), number of AEs","90mg QW, G1, all cycles",0 (0)
same,"Stomatitis, number of AEs","90mg QW, G1, all cycles",0 (0)
same,"Vomiting, number of AEs","90mg QW, G1, all cycles",1 (1)
same,"Anorexia, number of AEs","90mg QW, G1, cycle 1",0 (0)
same,"Dermatitis acneiform, number of AEs","90mg QW, G1, cycle 1",0 (0)
same,"Diarrhea, number of AEs","90mg QW, G1, cycle 1",1 (1)
same,"Dry skin, number of AEs","90mg QW, G1, cycle 1",0 (0)
same,"Fatigue, number of AEs","90mg QW, G1, cycle 1",1 (1)
same,"Nausea, number of AEs","90mg QW, G1, cycle 1",0 (0)
same,"Pruritus, number of AEs","90mg QW, G1, cycle 1",0 (0)
same,"Rash (all rash terms collated), number of AEs","90mg QW, G1, cycle 1",0 (0)
same,"Stomatitis, number of AEs","90mg QW, G1, cycle 1",0 (0)
same,"Vomiting, number of AEs","90mg QW, G1, cycle 1",1 (1)
same,"Anorexia, number of AEs","135mg QW, G1, all cycles",0 (0)
same,"Dermatitis acneiform, number of AEs","135mg QW, G1, all cycles",1 (1)
same,"Diarrhea, number of AEs","135mg QW, G1, all cycles",0 (0)
same,"Dry skin, number of AEs","135mg QW, G1, all cycles",0 (0)
same,"Dysgeusia, number of AEs","135mg QW, G1, all cycles",0 (0)
same,"Fatigue, number of AEs","135mg QW, G1, all cycles",0 (0)
same,"Nausea, number of AEs","135mg QW, G1, all cycles",0 (0)
same,"Pruritus, number of AEs","135mg QW, G1, all cycles",1 (1)
same,"Rash (all rash terms collated), number of AEs","135mg QW, G1, all cycles",1 (1)
same,"Stomatitis, number of AEs","135mg QW, G1, all cycles",0 (0)
same,"Vomiting, number of AEs","135mg QW, G1, all cycles",0 (0)
same,"Anorexia, number of AEs","135mg QW, G1, cycle 1",0 (0)
same,"Dermatitis acneiform, number of AEs","135mg QW, G1, cycle 1",1 (1)
same,"Diarrhea, number of AEs","135mg QW, G1, cycle 1",0 (0)
same,"Dry skin, number of AEs","135mg QW, G1, cycle 1",0 (0)
same,"Dysgeusia, number of AEs","135mg QW, G1, cycle 1",0 (0)
same,"Fatigue, number of AEs","135mg QW, G1, cycle 1",0 (0)
same,"Nausea, number of AEs","135mg QW, G1, cycle 1",0 (0)
same,"Pruritus, number of AEs","135mg QW, G1, cycle 1",1 (1)
same,"Rash (all rash terms collated), number of AEs","135mg QW, G1, cycle 1",1 (1)
same,"Stomatitis, number of AEs","135mg QW, G1, cycle 1",0 (0)
same,"Vomiting, number of AEs","135mg QW, G1, cycle 1",0 (0)
same,"Dermatitis acneiform, number of AEs","150mg QW, G1, all cycles",0 (0)
same,"Diarrhea, number of AEs","150mg QW, G1, all cycles",0 (0)
same,"Dry skin, number of AEs","150mg QW, G1, all cycles",0 (0)
same,"Dysgeusia, number of AEs","150mg QW, G1, all cycles",0 (0)
same,"Fatigue, number of AEs","150mg QW, G1, all cycles",0 (0)
same,"Nausea, number of AEs","150mg QW, G1, all cycles",0 (0)
same,"Pruritus, number of AEs","150mg QW, G1, all cycles",0 (0)
same,"Rash (all rash terms collated), number of AEs","150mg QW, G1, all cycles",0 (0)
same,"Stomatitis, number of AEs","150mg QW, G1, all cycles",0 (0)
same,"Vomiting, number of AEs","150mg QW, G1, all cycles",2 (2)
same,"Dermatitis acneiform, number of AEs","150mg QW, G1, cycle 1",0 (0)
same,"Diarrhea, number of AEs","150mg QW, G1, cycle 1",0 (0)
same,"Dry skin, number of AEs","150mg QW, G1, cycle 1",0 (0)
same,"Dysgeusia, number of AEs","150mg QW, G1, cycle 1",0 (0)
same,"Fatigue, number of AEs","150mg QW, G1, cycle 1",0 (0)
same,"Nausea, number of AEs","150mg QW, G1, cycle 1",0 (0)
same,"Pruritus, number of AEs","150mg QW, G1, cycle 1",0 (0)
same,"Rash (all rash terms collated), number of AEs","150mg QW, G1, cycle 1",0 (0)
same,"Stomatitis, number of AEs","150mg QW, G1, cycle 1",0 (0)
same,"Vomiting, number of AEs","150mg QW, G1, cycle 1",2 (2)
same,"Anorexia, number of AEs","150mg QW, G2, all cycles",0 (0)
same,"Dermatitis acneiform, number of AEs","150mg QW, G2, all cycles",0 (0)
same,"Diarrhea, number of AEs","150mg QW, G2, all cycles",0 (0)
same,"Dry skin, number of AEs","150mg QW, G2, all cycles",0 (0)
same,"Dysgeusia, number of AEs","150mg QW, G2, all cycles",0 (0)
same,"Fatigue, number of AEs","150mg QW, G2, all cycles",0 (0)
same,"Nausea, number of AEs","150mg QW, G2, all cycles",1 (1)
same,"Pruritus, number of AEs","150mg QW, G2, all cycles",0 (0)
same,"Rash (all rash terms collated), number of AEs","150mg QW, G2, all cycles",0 (0)
same,"Stomatitis, number of AEs","150mg QW, G2, all cycles",0 (0)
same,"Vomiting, number of AEs","150mg QW, G2, all cycles",0 (0)
same,"Anorexia, number of AEs","150mg QW, G2, cycle 1",0 (0)
same,"Dermatitis acneiform, number of AEs","150mg QW, G2, cycle 1",0 (0)
same,"Diarrhea, number of AEs","150mg QW, G2, cycle 1",0 (0)
same,"Dry skin, number of AEs","150mg QW, G2, cycle 1",0 (0)
same,"Dysgeusia, number of AEs","150mg QW, G2, cycle 1",0 (0)
same,"Fatigue, number of AEs","150mg QW, G2, cycle 1",0 (0)
same,"Nausea, number of AEs","150mg QW, G2, cycle 1",1 (1)
same,"Pruritus, number of AEs","150mg QW, G2, cycle 1",0 (0)
same,"Rash (all rash terms collated), number of AEs","150mg QW, G2, cycle 1",0 (0)
same,"Stomatitis, number of AEs","150mg QW, G2, cycle 1",0 (0)
same,"Vomiting, number of AEs","150mg QW, G2, cycle 1",0 (0)
same,"Anorexia, number of AEs","150mg QW, G3, all cycles",0 (0)
same,"Dermatitis acneiform, number of AEs","150mg QW, G3, all cycles",0 (0)
same,"Diarrhea, number of AEs","150mg QW, G3, all cycles",0 (0)
same,"Dry skin, number of AEs","150mg QW, G3, all cycles",0 (0)
same,"Dysgeusia, number of AEs","150mg QW, G3, all cycles",0 (0)
same,"Fatigue, number of AEs","150mg QW, G3, all cycles",0 (0)
same,"Nausea, number of AEs","150mg QW, G3, all cycles",0 (0)
same,"Pruritus, number of AEs","150mg QW, G3, all cycles",0 (0)
same,"Rash (all rash terms collated), number of AEs","150mg QW, G3, all cycles",3
same,"Stomatitis, number of AEs","150mg QW, G3, all cycles",0 (0)
same,"Vomiting, number of AEs","150mg QW, G3, all cycles",0 (0)
same,"Anorexia, number of AEs","150mg QW, G3, cycle 1",0 (0)
same,"Dermatitis acneiform, number of AEs","150mg QW, G3, cycle 1",0 (0)
same,"Diarrhea, number of AEs","150mg QW, G3, cycle 1",0 (0)
same,"Dry skin, number of AEs","150mg QW, G3, cycle 1",0 (0)
same,"Dysgeusia, number of AEs","150mg QW, G3, cycle 1",0 (0)
same,"Fatigue, number of AEs","150mg QW, G3, cycle 1",0 (0)
same,"Nausea, number of AEs","150mg QW, G3, cycle 1",0 (0)
same,"Pruritus, number of AEs","150mg QW, G3, cycle 1",0 (0)
same,"Stomatitis, number of AEs","150mg QW, G3, cycle 1",0 (0)
same,"Vomiting, number of AEs","150mg QW, G3, cycle 1",0 (0)
same,"Rash (all rash terms collated), number of AEs","150mg QW, G3, cycle 1, dose-limiting toxicity",1
same,"Anorexia, number of AEs","200mg QW, G1, all cycles",1 (1)
same,"Dermatitis acneiform, number of AEs","200mg QW, G1, all cycles",0 (0)
same,"Diarrhea, number of AEs","200mg QW, G1, all cycles",2 (2)
same,"Dry skin, number of AEs","200mg QW, G1, all cycles",1 (1)
same,"Dysgeusia, number of AEs","200mg QW, G1, all cycles",0 (0)
same,"Nausea, number of AEs","200mg QW, G1, all cycles",4 (4)
same,"Stomatitis, number of AEs","200mg QW, G1, all cycles",2 (2)
same,"Vomiting, number of AEs","200mg QW, G1, all cycles",2 (2)
same,"Anorexia, number of AEs","200mg QW, G1, cycle 1",1 (1)
same,"Dermatitis acneiform, number of AEs","200mg QW, G1, cycle 1",0 (0)
same,"Diarrhea, number of AEs","200mg QW, G1, cycle 1",2 (2)
same,"Dry skin, number of AEs","200mg QW, G1, cycle 1",1 (1)
same,"Dysgeusia, number of AEs","200mg QW, G1, cycle 1",0 (0)
same,"Nausea, number of AEs","200mg QW, G1, cycle 1",4 (4)
same,"Stomatitis, number of AEs","200mg QW, G1, cycle 1",2 (2)
same,"Vomiting, number of AEs","200mg QW, G1, cycle 1",2 (2)
same,"Anorexia, number of AEs","200mg QW, G2, all cycles",0 (0)
same,"Dermatitis acneiform, number of AEs","200mg QW, G2, all cycles",0 (0)
same,"Diarrhea, number of AEs","200mg QW, G2, all cycles",0 (0)
same,"Dry skin, number of AEs","200mg QW, G2, all cycles",0 (0)
same,"Dysgeusia, number of AEs","200mg QW, G2, all cycles",0 (0)
same,"Fatigue, number of AEs","200mg QW, G2, all cycles",1 (1)
same,"Nausea, number of AEs","200mg QW, G2, all cycles",1 (1)
same,"Rash (all rash terms collated), number of AEs","200mg QW, G2, all cycles",4 (4)
same,"Stomatitis, number of AEs","200mg QW, G2, all cycles",0 (0)
same,"Vomiting, number of AEs","200mg QW, G2, all cycles",0 (0)
same,"Anorexia, number of AEs","200mg QW, G2, cycle 1",0 (0)
same,"Dermatitis acneiform, number of AEs","200mg QW, G2, cycle 1",0 (0)
same,"Diarrhea, number of AEs","200mg QW, G2, cycle 1",0 (0)
same,"Dry skin, number of AEs","200mg QW, G2, cycle 1",0 (0)
same,"Dysgeusia, number of AEs","200mg QW, G2, cycle 1",0 (0)
same,"Fatigue, number of AEs","200mg QW, G2, cycle 1",1 (1)
same,"Nausea, number of AEs","200mg QW, G2, cycle 1",1 (1)
same,"Rash (all rash terms collated), number of AEs","200mg QW, G2, cycle 1",4 (4)
same,"Stomatitis, number of AEs","200mg QW, G2, cycle 1",0 (0)
same,"Vomiting, number of AEs","200mg QW, G2, cycle 1",0 (0)
same,"Anorexia, number of AEs","200mg QW, G3, all cycles",0 (0)
same,"Dermatitis acneiform, number of AEs","200mg QW, G3, all cycles",1^c (1)
same,"Diarrhea, number of AEs","200mg QW, G3, all cycles",0 (0)
same,"Dry skin, number of AEs","200mg QW, G3, all cycles",0 (0)
same,"Dysgeusia, number of AEs","200mg QW, G3, all cycles",0 (0)
same,"Fatigue, number of AEs","200mg QW, G3, all cycles",0 (0)
same,"Nausea, number of AEs","200mg QW, G3, all cycles",0 (0)
same,"Pruritus, number of AEs","200mg QW, G3, all cycles",0 (0)
same,"Rash (all rash terms collated), number of AEs","200mg QW, G3, all cycles",3^c (3)
same,"Stomatitis, number of AEs","200mg QW, G3, all cycles",0 (0)
same,"Vomiting, number of AEs","200mg QW, G3, all cycles",0 (0)
same,"Anorexia, number of AEs","200mg QW, G3, cycle 1",0 (0)
